Data published in ChEMBL document CHEMBL6087457, “Discovery of MDI-114215: A Potent and Selective LIMK Inhibitor To Treat Fragile X Syndrome” (J Med Chem, 2025).
Activity calls are given as the source filed them. No cut-off for these calls is given here.

Assays:
[1] = Toxicity in CD-1 mouse assessed as adverse clinical signs at 30 mg/kg/day, ip treated daily for 28 days; format: organism-based; details: in vivo, 672 h, time 28 day
Procedure, shortened: (§1)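 Male CD-1 mice, 6 weeks old at start, dosed with vehicle or 30 mg/kg/day i.p. once daily for 28 days, followed by a 2-week treatment-free recovery. Endpoints: body weight, food consumption, clinical signs, macro- and microscopic pathology, and organ weights (male sexual organs) after […] of dosing and after recovery. Data given as mean ± SEM.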

Cytochrome P450 1A2 = target: T1, Cytochrome P450 1A2 (Homo sapiens, UniProt P05177); assay: Inhibition of CYP1A2 (unknown origin); format: ADME, microsomes, Liver, Microsome
T1 sequence (P05177 whole entry): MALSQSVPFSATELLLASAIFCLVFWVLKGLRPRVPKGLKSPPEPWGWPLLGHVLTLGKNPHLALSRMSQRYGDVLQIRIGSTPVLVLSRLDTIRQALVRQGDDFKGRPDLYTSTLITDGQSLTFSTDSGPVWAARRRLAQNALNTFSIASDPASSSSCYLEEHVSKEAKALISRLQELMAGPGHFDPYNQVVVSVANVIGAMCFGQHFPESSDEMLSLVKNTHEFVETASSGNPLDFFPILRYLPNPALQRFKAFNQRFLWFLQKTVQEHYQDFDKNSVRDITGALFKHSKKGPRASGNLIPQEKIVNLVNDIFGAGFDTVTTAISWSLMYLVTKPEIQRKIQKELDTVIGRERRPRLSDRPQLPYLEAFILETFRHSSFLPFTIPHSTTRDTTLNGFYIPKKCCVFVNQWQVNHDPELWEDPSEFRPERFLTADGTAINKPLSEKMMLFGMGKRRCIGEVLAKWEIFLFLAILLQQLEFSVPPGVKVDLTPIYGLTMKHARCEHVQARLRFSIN

[2] = Toxicity in CD-1 mouse assessed as body weight change at 30 mg/kg/day, ip treated daily for 28 days; format: organism-based; details: in vivo, 672 h, time 28 day; procedure, shortened: as §1
[3] = Toxicity in CD-1 mouse assessed as inflammatory cell infiltration in epididymis at 30 mg/kg/day, ip treated daily for 28 days measured after 14 days of recovery period; format: organism-based; details: in vivo, 672 h, time 28 day; procedure, shortened: as §1
[4] = Toxicity in CD-1 mouse assessed as change in testis weight at 30 mg/kg/day, ip treated daily for 28 days; format: organism-based; details: in vivo, 672 h, time 28 day; procedure, shortened: as §1
[5] = Toxicity in CD-1 mouse assessed as drug tolerance at 30 mg/kg/day, ip treated daily for 28 days; format: organism-based; details: in vivo, 672 h, time 28 day; procedure, shortened: as §1
Cytochrome P450 2C19 = Cytochrome P450 2C19 (Homo sapiens, UniProt P33261); assay: Inhibition of CYP2C19 (unknown origin); format: ADME, microsomes, Liver, Microsome
[6] = Drug concentration in brain of CD-1 mouse at 30 mg/kg/day, ip treated daily for 28 days; format: ADME, organism-based; details: time 28 day, read-out: Ct
[7] = Toxicity in CD-1 mouse assessed as change in prostate weight at 30 mg/kg/day, ip treated daily for 28 days; format: organism-based; details: in vivo, 672 h, time 28 day; procedure, shortened: as §1
[8] = Toxicity in CD-1 mouse assessed as effect on food consumption at 30 mg/kg/day, ip treated daily for 28 days; format: organism-based; details: in vivo, 672 h, time 28 day; procedure, shortened: as §1
[9] = Toxicity in CD-1 mouse assessed as change in seminal vesicle weight at 30 mg/kg/day, ip treated daily for 28 days; format: organism-based; details: in vivo, 672 h, time 28 day; procedure, shortened: as §1
[10] = Toxicity in CD-1 mouse assessed as adverse microscopic findings at 30 mg/kg/day, ip treated daily for 28 days; format: organism-based; details: in vivo, 672 h, time 28 day; procedure, shortened: as §1
[11] = Toxicity in CD-1 mouse assessed as adverse macroscopic findings at 30 mg/kg/day, ip treated daily for 28 days; format: organism-based; details: in vivo, 672 h, time 28 day; procedure, shortened: as §1
Cytochrome P450 2D6 = Cytochrome P450 2D6 (Homo sapiens, UniProt P10635); assay: Inhibition of CYP2D6 (unknown origin); format: ADME, microsomes, Liver, Microsome
[12] = Drug concentration in plasma of CD-1 mouse at 30 mg/kg/day, ip treated daily for 28 days; format: ADME, organism-based; details: time 28 day
[13] = Toxicity in CD-1 mouse assessed as change in epididymis weight at 30 mg/kg/day, ip treated daily for 28 days; format: organism-based; details: in vivo, 672 h, time 28 day; procedure, shortened: as §1
[14] = target: LIM domain kinase 1 (Mus musculus) (UniProt P53668); assay: Ex vivo inhibition of LIMK in hippocampus of Fmr1 KO mouse model of FXS assessed as reduction in p-cofilin level at 3 uM incubated for 30 mins by Western blot analysis; format: functional
Procedure, shortened: (§2)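 Acute hippocampal slices from P7–9 WT and Fmr1 KO mice, incubated with vehicle (DMSO) or 3 μM LIMK inhibitor. p-Cofilin and total cofilin measured by Western blot and expressed as a p-cofilin/cofilin ratio. n = 2–4 animals per group. Significance by one-way ANOVA with Dunnett's multiple comparisons test.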

[15] = target: LIM domain kinase 1 (Mus musculus) (UniProt P53668); assay: Ex vivo inhibition of LIMK in hippocampus of mouse assessed as reduction in p-cofilin level at 3 uM incubated for 30 mins by Western blot analysis; format: functional; procedure, shortened: as §2

LIM domain kinase 1 (Mus musculus), sequence (P53668 whole entry, the tested form may be a part): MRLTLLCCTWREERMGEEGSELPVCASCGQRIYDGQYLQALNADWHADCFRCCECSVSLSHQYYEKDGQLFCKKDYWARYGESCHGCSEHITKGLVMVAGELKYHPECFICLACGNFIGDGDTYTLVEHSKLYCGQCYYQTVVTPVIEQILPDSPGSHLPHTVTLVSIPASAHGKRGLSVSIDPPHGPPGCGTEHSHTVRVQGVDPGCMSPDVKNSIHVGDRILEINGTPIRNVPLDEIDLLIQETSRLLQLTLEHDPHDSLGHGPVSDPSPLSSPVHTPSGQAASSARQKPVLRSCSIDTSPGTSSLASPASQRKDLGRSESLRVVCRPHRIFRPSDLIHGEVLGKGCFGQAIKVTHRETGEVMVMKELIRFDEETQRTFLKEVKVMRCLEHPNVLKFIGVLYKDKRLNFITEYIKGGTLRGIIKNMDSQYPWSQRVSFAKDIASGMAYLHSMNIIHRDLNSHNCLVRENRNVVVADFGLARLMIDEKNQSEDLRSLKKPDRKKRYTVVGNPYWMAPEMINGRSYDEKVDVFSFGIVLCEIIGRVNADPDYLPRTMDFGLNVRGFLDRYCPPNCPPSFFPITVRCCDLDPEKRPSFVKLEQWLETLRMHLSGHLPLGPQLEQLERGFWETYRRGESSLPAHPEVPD
Cytochrome P450 2C19, sequence (P33261 whole entry): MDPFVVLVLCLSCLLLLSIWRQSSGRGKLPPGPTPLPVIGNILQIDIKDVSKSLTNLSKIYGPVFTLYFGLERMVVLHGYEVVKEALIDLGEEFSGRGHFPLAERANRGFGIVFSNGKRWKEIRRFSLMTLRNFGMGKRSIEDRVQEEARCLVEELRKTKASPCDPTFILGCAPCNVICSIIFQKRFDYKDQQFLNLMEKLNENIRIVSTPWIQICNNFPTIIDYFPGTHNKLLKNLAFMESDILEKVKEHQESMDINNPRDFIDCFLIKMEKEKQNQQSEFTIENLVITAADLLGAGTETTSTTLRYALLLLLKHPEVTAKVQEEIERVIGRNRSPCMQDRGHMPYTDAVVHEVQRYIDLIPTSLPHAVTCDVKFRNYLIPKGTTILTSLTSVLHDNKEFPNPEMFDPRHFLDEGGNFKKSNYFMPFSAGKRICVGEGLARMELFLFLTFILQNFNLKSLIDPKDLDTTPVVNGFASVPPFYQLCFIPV
Cytochrome P450 2D6, sequence (P10635 whole entry): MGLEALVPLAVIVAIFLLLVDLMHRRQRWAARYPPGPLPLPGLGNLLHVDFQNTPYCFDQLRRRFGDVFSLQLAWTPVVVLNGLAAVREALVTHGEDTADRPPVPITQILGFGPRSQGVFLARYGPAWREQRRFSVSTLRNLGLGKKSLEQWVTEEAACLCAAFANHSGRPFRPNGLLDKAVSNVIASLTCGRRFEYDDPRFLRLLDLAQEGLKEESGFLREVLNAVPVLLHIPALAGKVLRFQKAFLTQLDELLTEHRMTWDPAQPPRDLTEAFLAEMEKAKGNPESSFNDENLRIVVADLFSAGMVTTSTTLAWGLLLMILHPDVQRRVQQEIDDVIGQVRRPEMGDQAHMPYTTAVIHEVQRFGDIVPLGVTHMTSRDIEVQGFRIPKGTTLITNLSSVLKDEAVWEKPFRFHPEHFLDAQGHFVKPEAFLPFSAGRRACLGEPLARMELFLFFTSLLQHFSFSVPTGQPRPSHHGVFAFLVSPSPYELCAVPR

inhibition [14]	inhibition [15]	SMILES	Activity [1]	IC50 (Cytochrome P450 1A2) [µM]	Activity [2]	Activity [3]	Activity [4]	Activity [5]	IC50 (Cytochrome P450 2C19) [µM]	concentration at 672 h [6] [nM]	Activity [7]	Activity [8]	Activity [9]	Activity [10]	Activity [11]	IC50 (Cytochrome P450 2D6) [µM]	concentration at 672 h [12] [nM]	Activity [13]
		O=C(c1ccc(S(=O)(=O)Nc2ccccc2)cc1)N(Cc1ccc(NCCO)cc1)CC1CC1	Non-toxic	> 25	Non-toxic	Non-toxic	Non-toxic	Non-toxic	11	62	Non-toxic	Non-toxic	Non-toxic	Non-toxic	Non-toxic	> 25	903	Non-toxic
Active	Active	Cc1c[nH]c2ncnc(-c3ccc(NC(=O)N(CCO)c4ccccc4)cc3)c12																
Active	Active	CCn1c(=O)c(-c2ccc(Cl)cc2Cl)cc2cnc(Nc3ccc(N4CCNCC4)c(F)c3)nc21																
